This is a sample that favours compounds with a hit; in the whole collection about 4.2% have one here.
TAAR1 agonist: agonists of human TAAR1. Q96RJ0. CHO RD-HGA16 TAAR1, Fluo-8 calcium fluorescence; vehicle wells 0%, saturating PEA agonist 100%. AID 624467. 360,000 tested, 0.99% active. activation, % at 3 µM;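 active means activation above the mean activation of all test compounds in the run plus 3 SD, cut at about 38% in these data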
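System: CHO RD-HGA16 cells carrying human TAAR1 plus Gα16; Incubation: 17-24 h seeding, 75 min 37 °C dye, 30 min RT; Measured by: Fluo-8 fluorescence, 5 s baseline then 140 s kinetic read; Control set: DMSO and PEA EC100; Replication: single well for each compound.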
OX1R antag-1: blocks the human orexin 1 receptor | O43613 | OX1R-expressing cells, FRET antagonist read-out | 330,000 tested, 1.8% active | inhibition, % at 6.6 µM; in the data active means inhibition mostly above about 38%, no sharp cut-off; inactive means mostly below about 40%
Target sequence (O43613 whole entry, looked up): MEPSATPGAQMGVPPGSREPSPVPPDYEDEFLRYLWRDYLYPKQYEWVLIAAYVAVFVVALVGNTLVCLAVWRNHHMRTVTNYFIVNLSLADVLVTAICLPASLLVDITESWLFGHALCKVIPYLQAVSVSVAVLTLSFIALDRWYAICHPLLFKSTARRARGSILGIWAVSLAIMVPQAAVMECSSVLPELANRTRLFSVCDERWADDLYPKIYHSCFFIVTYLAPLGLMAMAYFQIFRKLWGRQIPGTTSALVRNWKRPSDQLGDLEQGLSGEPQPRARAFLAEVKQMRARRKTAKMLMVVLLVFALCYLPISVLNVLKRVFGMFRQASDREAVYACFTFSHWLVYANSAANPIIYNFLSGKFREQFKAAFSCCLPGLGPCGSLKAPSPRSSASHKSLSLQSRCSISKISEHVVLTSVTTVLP
GalR3 antag: antagonists of human GalR3. O60755. HEK293 GalR3-CNG cAMP membrane potential fluorescence; galR3 body fused to GalR1 C-terminus. inhibition, % at 3 µM. 360,000 tested, 0.44% active. AID 651719;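 active means inhibition above the screen-wide average plus 3 SD, cut at about 13% in these data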;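 further: forskolin and galanin both at EC90 stimulate the cells; cAMP rise reported by CNG channel membrane potential dye signal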
OX1R antag-2: antagonists of human orexin 1 receptor. CHO/OX1R cells, Fluo-8 calcium fluorescence, orexin A. inhibition, % at 5 µM. 330,000 tested, 0.43% active. O43613;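 active means inhibition above its plate's threshold, mean inhibition of all tested compounds on the plate plus 3 SD, cut at about 37% in these data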
TAAR1 antag: antagonists of human TAAR1. 360,000 tested, 1.5% active. inhibition, % at 3 µM. CHO RD-HGA16 TAAR1, Fluo-8 calcium fluorescence, antagonist. AID 624466;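 active means inhibition above a per-plate cutoff, the mean inhibition of test compounds on that plate plus 3 SD, cut at about 49% in these data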
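test system = CHO RD-HGA16 cells bearing hTAAR1 | replication = singlicate | controls = DMSO-only wells and EC80 β-PEA-stimulated wells | reagent = EC80 β-phenethylamine stimulus | read-out basis = percent inhibition of PEA-evoked calcium signal, max/basal emission ratio | schedule = seeding 17-24 h prior, 75-min 37 °C, 30-min RT dye loading | signal = kinetic Fluo-8 calcium fluorescence measurement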
CHO parental Ca: signal in parental CHO cells, OX1R antagonist counter-screen | parental CHO-K1, ATP-induced calcium, Fluo-8 fluorescence | inhibition, % at 5.6 µM | 330,000 tested, 0.63% active;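 active means inhibition above that plate's mean sample inhibition plus 3 SD, cut at about 26% in these data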
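Assay system – parental CHO cells · Reagent – ATP stimulus · Detection – intracellular calcium via Fluo-8 no-wash fluorescent dye · Evaluation – percent inhibition of ATP-evoked calcium rise, normalized to controls · Controls – ATP wells versus no-ATP DMSO wells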
Each line names hits and unclear results; the compound was inactive in the other large screens.

CN(C(=O)C1CCCN(c2ncnc3c2nc2n3CCCCC2)C1)c1cccc(Cl)c1 (stereo unspecified)	OX1R antag-1 40.3
Cc1ccc(Cl)cc1N1CCN(C(=O)CCS(=O)(=O)c2ccc3c(c2)NC(=O)CO3)CC1	TAAR1 antag 63.3
N#CC1=C(N)Nc2ncnn2C1c1ccc([N+](=O)[O-])cc1 (stereo unspecified)	OX1R antag-1 69
COc1ccccc1-c1cc(C(=O)NC2CCN(C)CC2)c2ccc(Cl)c(C)c2n1	none
CN(C)P(=O)(Nc1cccc2ccccc12)Nc1cccc2ccccc12	OX1R antag-1 59.1
COc1ccccc1OCCSc1nc2ccccc2n1CCO	none
CC(=O)OCCn1c2nc(=O)[nH]c(=O)c-2nc2cc(C)c(C)cc21	TAAR1 agonist 138, TAAR1 antag 67 (no result: OX1R antag-1, OX1R antag-2, CHO parental Ca)
CCc1ccc(NC(=O)C(C)OC(=O)/C=C/c2ccc(O)c(OC)c2)cc1 (stereo unspecified)	TAAR1 agonist 111, TAAR1 antag 82
CC(O)CNc1cc(N)c([N+](=O)[O-])cc1[N+](=O)[O-] (stereo unspecified)	OX1R antag-1 73
CN(c1ccccc1)S(=O)(=O)c1cccc(NC(=O)c2ccc(Cl)c([N+](=O)[O-])c2)c1	OX1R antag-1 44, OX1R antag-2 62, CHO parental Ca 64
O=C(NC[C@@H]1CCCO1)c1cccc2c1C(=O)c1ccc(Cl)cc1S2(=O)=O	OX1R antag-1 45
CC(Sc1ccc(Cl)cc1)C(=O)Nc1ccccc1C(=O)N1CCOCC1 (stereo unspecified)	none
CN1CCN(S(=O)(=O)c2ccc(Sc3nc4ccccc4[nH]3)c3nsnc23)CC1	OX1R antag-1 163
CCCCC(=O)Nc1ccc2c3c(cccc13)C(=O)N2CC	OX1R antag-1 45
CC(=O)N(CCc1ccccc1)Cc1cc2ccc(C)c(C)c2[nH]c1=O	TAAR1 agonist 41
O=C(N/N=C/c1ccc([N+](=O)[O-])s1)c1ccccc1Br	none
COC(=O)[C@]12CCCCC=C1N(Cc1ccccc1)C(=O)[C@H](CC(=O)N1CCC(c3ccccc3)CC1)C2	TAAR1 antag 54 (no result: OX1R antag-1, OX1R antag-2, CHO parental Ca)
CCCc1cc(=O)oc2cc(OCC(=O)Nc3ccc(S(N)(=O)=O)cc3)ccc12	none
Cc1ccc2nc(C(O)C(O)c3nc4ccc(C)cc4[nH]3)[nH]c2c1 (stereo unspecified)	TAAR1 agonist 38
COc1ccc(OC)c(N(CC(=O)NCCSCc2ccco2)S(=O)(=O)c2ccccc2)c1	OX1R antag-1 51
O=NN(Cc1cccnc1)Cc1cccnc1	none (no result: OX1R antag-1, OX1R antag-2, CHO parental Ca)
CC(=O)Nc1ccc(S(=O)(=O)Nc2cc(S(=O)(=O)N3CCCCC3)ccc2O)cc1	none (no result: OX1R antag-1, OX1R antag-2, CHO parental Ca)
COc1cc(/C=C2/SC(=S)N(Cc3ccccc3)C2=O)ccc1O	TAAR1 agonist 44, CHO parental Ca 33
C[C@H]1CC[C@H]2C(=O)N3[C@H](c4cccc(N5CCCC5=O)c4)[C@@H](C)CC[C@H]3C(=O)N2[C@@H]1c1cccc(N2CCCC2=O)c1	none (no result: TAAR1 agonist, GalR3 antag, TAAR1 antag)
C=CCC[C@@H](Cc1ccc(F)cc1)C(=O)OC[C@@H](Cc1c[nH]c2ccccc12)NC(=O)[C@@H](CC=C)CC(=O)NCCO	none
Cc1cc(NC(=O)c2ccccc2F)on1	none
c1ccc(NCc2nc3ccccc3n2CCOc2ccccc2)cc1	OX1R antag-1 68
COc1cc2c(cc1OC)C(c1cc3cc(OC)c(OC)cc3[nH]c1=O)N(C(=O)C1CC1)CC2 (stereo unspecified)	none
Cc1cc(NC(=O)COC(=O)c2cccc(S(=O)(=O)N3CCOCC3)c2)no1	none
CN(C)C(=O)CN1c2cccc3cccc(c23)S1(=O)=O	none
O=C(Nc1cccc(Cl)c1)Nc1nc(-c2ccccc2)cs1	CHO parental Ca 37.3
CCCC(=O)NC(=S)Nc1cccc(NC(=O)c2ccc(Cl)cc2Cl)c1	TAAR1 antag 56
O=C1C(C=Nc2ccccc2O)=C(O)c2ccccc21	OX1R antag-1 59
CCOC(=O)C1CCCN(c2cc(NCCCO)c([N+](=O)[O-])c3nonc23)C1 (stereo unspecified)	OX1R antag-1 72.7
O=C(Cn1ccc2ccccc2c1=O)NCCC(=O)N1CCN(C2CCCCC2)CC1	none
O=c1cc(C(F)(F)F)[nH]c2c(C(F)(F)F)cccc12	OX1R antag-1 67 (no result: TAAR1 agonist, GalR3 antag, TAAR1 antag)
O=[N+]([O-])c1ccc(O)c(/C=N/Nc2ccccn2)c1	TAAR1 agonist 45, OX1R antag-2 75, TAAR1 antag 73, CHO parental Ca 87
Cc1ccc2nc(SCC(=O)c3ccc(Cl)s3)[nH]c2c1	OX1R antag-1 56
Cc1csc(NC(=O)Nc2cccc(Cl)c2)n1	none
Cc1cc(N2CCOCC2)nc(NCc2ccccc2)n1	TAAR1 agonist 49.2
COc1ccc(-c2cc(-c3nc4ccccn4c3NCc3ccccc3)ccc2OC)cc1	OX1R antag-1 89, OX1R antag-2 96, TAAR1 antag 88, CHO parental Ca 100
CCOc1ccccc1CNc1ncnc2ccc(-c3c(C)noc3C)cc12	OX1R antag-1 33
Cc1c(C(=O)N/N=C/c2ccc(O)cc2)sc(=S)n1C	none
CC(C)NCc1cc(Br)ccc1OCc1ccccc1	TAAR1 agonist 42.6
O=C(NCCc1ccccn1)/C(=C/c1ccco1)NC(=O)c1ccccc1	none
O=C(Nc1ccc([N+](=O)[O-])cc1Cl)c1cc(Cl)ccc1O	OX1R antag-1 68
COc1c(Cl)cc(Cl)cc1C(=O)Nc1ccc(NC(=O)c2cccs2)cc1	TAAR1 antag 69
CCC(=O)N(Cc1cc2cc(OC)ccc2[nH]c1=O)c1ccccc1OC	none (no result: OX1R antag-1, OX1R antag-2, CHO parental Ca)
COc1ccc(C(=O)C2CCCN(Cc3cnc(N4CCOCC4)s3)C2)cc1F (stereo unspecified)	none
Cc1cc(SCC(=O)Nc2cccc(S(=O)(=O)NC3=NCCCCC3)c2)nc2ccccc12	TAAR1 antag 49.0
COc1cc(/C=N/NC(=O)c2ccc(CSc3nc4ccccc4[nH]3)cc2)cc(OC)c1OC	TAAR1 antag 52.4
COc1ccc(OC)c(CCNC(=O)Cn2sc3nc(C)cc(C)c3c2=O)c1	OX1R antag-2 55, CHO parental Ca 49 (no result: TAAR1 agonist, GalR3 antag, TAAR1 antag)
O=[N+]([O-])c1ccc(Sc2ncccn2)c([N+](=O)[O-])c1	OX1R antag-1 67
O=C(C[n+]1ccc(/C=N/O)cc1)N(Cc1ccccc1)Cc1ccccc1	OX1R antag-1 53
O=C(COC(=O)c1ccccc1NS(=O)(=O)c1ccc(Cl)cc1)NCc1ccccc1	OX1R antag-1 49
CC1CCCC(NC(=O)C2CCCN2S(=O)(=O)c2cccc3nsnc23)C1C (stereo unspecified)	OX1R antag-1 71

Source: PubChem BioAssay
